# Assay outcomes: PubChem, several laboratories
# A selection: hits, their analogues and other compounds. The true share with any hit is near 1.7%.
# GASC-1 inh = inhibitors of human GASC-1 (JMJD2C) demethylase. GST-JMJD2C(1-420) H3K9me3 demethylation, DELFIA europium. inhibition, % at 2.35 µM. 0.069% of 330,000 active. AID 2099;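 active = more than half of a compound's replicate wells show inhibition beyond 50%, single wells judged on their own value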;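 note: signal counts dimethyl H3K9 product captured on neutravidin plate; 0% = median of DMSO wells and 100% = 0.3 times that DMSO median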
# m5-HT2A agonist = mouse HTR2A agonism via beta-arrestin recruitment; P35363; CHO-K1 mHTR2A beta-arrestin complementation, luminescence; percent of 30 µM serotonin response; activation, % at 7.6 µM; 0.66% of 360,000 active; AID 624169;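 active = activation above a run cutoff, the mean activation of all tested compounds plus 3 SD, cut at about 14% in these data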;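 note: 0% = plate median of compound wells and 100% = 30 µM serotonin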
# T cell modulator = modulates CD8 T cell binding to vesicles; 2C CD8+ T cell-vesicle binding, flow cytometry; active compounds read low; response (vesicle binding), % at 7 µM; 0.068% of 330,000 active; AID 2052;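 active = response, share of CD8 T cells binding vesicles, and their 90th percentile fluorescence all below set limits, cut at about 80% in these data, passing the limit was not always enough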;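 note: values below 100% mean blocked vesicle binding to the CD8+ T cells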
#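 Material: murine 2C transgenic CD8+ T lymphocytes / Also added: QL9-peptide-loaded Drosophila micro-vesicles bearing Ld, ICAM-1 and B7-1 / Schedule: binding step 1.5 h, 37 °C, antibody labelling 20 min, ice / Signal: flow cytometry, PE anti-B7-1 (FL2) versus Alexa647 anti-CD8 (FL8), PFA-fixed / Evaluation: percent CD8+ FL2 mean versus row control / Benchmarks: naked versus QL9-loaded vesicles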
# PP5 inh = blocks human protein phosphatase 5 activity | purified PP5c, OMFP substrate fluorescence | 0.18% of 320,000 active | inhibition, % at 6.7 µM | AID 1987;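 active = inhibition above the campaign's mean inhibition across all tested compounds plus 3 SD, cut at about 9.5% in these data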;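 note: 0% = DMSO only and 100% = 100 µM cantharidin control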
# PP1 counter = counter-screen for PP5 inhibitors: inhibitors of human PP1-alpha | P62136 | purified PP1alpha, OMFP fluorescence | inhibition, % at 6.7 µM | 0.9% of 320,000 active;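 active = inhibition above the mean inhibition of all tested compounds plus 3 SD, computed separately for each screening campaign, cut at about 15% in these data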
# MOR ag counter = OPRM1 agonism in mouse HTR2A counterscreen; shares compounds with m5-HT2A agonist; U2OS OPRM1 beta-arrestin PathHunter, luminescence; DMSO 0%, DAMGO 9.3 µM 100%; activation, % at 9.3 µM; 5.3% of 2,300 active;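 active = mean activation above the mean of DMSO-only wells plus 3 SD, cut at about 0.5% in these data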
# Target sequence (P35372 whole entry, looked up): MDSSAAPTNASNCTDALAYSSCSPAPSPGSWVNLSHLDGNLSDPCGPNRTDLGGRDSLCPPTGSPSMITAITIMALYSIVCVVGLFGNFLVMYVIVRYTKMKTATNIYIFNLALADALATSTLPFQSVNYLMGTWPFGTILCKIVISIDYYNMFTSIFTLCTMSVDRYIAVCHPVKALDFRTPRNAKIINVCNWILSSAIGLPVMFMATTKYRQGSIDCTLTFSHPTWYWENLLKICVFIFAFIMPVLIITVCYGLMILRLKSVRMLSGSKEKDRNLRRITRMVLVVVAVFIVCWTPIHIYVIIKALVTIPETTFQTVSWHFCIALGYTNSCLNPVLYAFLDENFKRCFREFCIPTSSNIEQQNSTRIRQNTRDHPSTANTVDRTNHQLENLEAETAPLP
# HTR2A ag conf = confirmation of mouse HTR2A serotonin receptor agonists; CHO-K1 PathHunter beta-arrestin recruitment, luminescence; DMSO 0%, 30 µM serotonin 100%; AID 624381; activation, % at 7.6 µM; 19% of 2,300 active; shares compounds with m5-HT2A agonist;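 active = mean activation across triplicates above the hit threshold derived in the original primary screen, cut at about 15% in these data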
# Active calls of the source: *; i = inactive; ? = inconclusive; / = no result shown.
SMILES,GASC-1 inh,m5-HT2A agonist,T cell modulator,PP5 inh,PP1 counter,MOR ag counter,HTR2A ag conf
Cc1c(NC(=O)c2ccccc2NC(=O)COc2ccccc2)cccc1C(=O)O,4.1,17.4*,370.6,-0.4,1.0,-0.4,-0.1
CC(C)C[C@H]1CN=C(N(C)C)N1CC(C)C,-2.4,24.1*,285.9,/,/,-0.7,-1.8
COc1cc(/C=C/C(=O)OCC(=O)Nc2cc(C)on2)ccc1OCC#N,/,-3.2,/,/,/,/,/
CCOc1nc(N2CCOCC2)nc(N2CCOCC2)n1,5.1,-0.6,574.7,-0.7,-4.6,/,/
CCc1ccccc1NC(=O)COC(=O)C1C2CC3OC(=O)C1C3C2 (configuration not stated),-11.7,8.6,624.1,3.8,1.4,/,/
CNc1ccc(C(=O)c2ccccc2C(=O)O)cc1[N+](=O)[O-],0.9,19.2*,210.2,1.5,-2.2,-0.7,-2.7
CCCn1c(N2CCN(Cc3ccc(Cl)cc3)CC2)nc2ccccc21,37.5,21.5*,237.5,0.9,1.1,0.0,12.9
CC(=O)c1ccc(NC(=O)CCNS(=O)(=O)c2cccc3nonc23)cc1,-8.2,36.1*,405.0,1.1,-4.7,-0.7,-4.3
O=C(c1ccc2ncsc2c1)N1CCCCC1,-4.3,2.2,162.4,-6.3,-4.3,/,/
COc1ccc(CN2CCN(C(=O)c3ccco3)CC2)cc1OCc1ccccc1,-8.3,19.5*,770.4,1.6,2.2,-0.6,74.2*
C[C@H](CO)N1C[C@H](C)[C@@H](CN(C)C(=O)Nc2ccc3c(c2)OCO3)Oc2ccc(NS(=O)(=O)c3ccccc3)cc2C1=O,-31.9,15.1*,452.5,/,/,-0.7,-3.3
CCOCCn1c(=O)c2c(nc3n2CC(C)CN3CCc2ccccc2)n(C)c1=O (configuration not stated),-19.5,14.8*,535.1,2.0,-3.0,-0.3,-1.1
O=c1c(=O)n(CCO)n(CCO)c(=O)n1CCO,/,0.8,/,/,/,/,/
CCOC(=O)c1c(NC(=O)CN2C(=O)NC3(CCC(C)CC3)C2=O)sc(C)c1-c1ccc(C)cc1 (configuration not stated),11.7,-1.3,144.4,0.3,-1.6,/,/
O=C(Nc1nnc(C2CC2)s1)c1cc(S(=O)(=O)N2CCCCC2)ccc1N1CCOCC1,-4.8,23.9*,467.0,-0.9,-2.2,-0.5,-3.0
COc1cccc(NC(=O)c2sc3ncn(CC(=O)N4CCN(c5ccccn5)CC4)c(=O)c3c2C)c1,-3.9,-5.1,241.9,0.2,-0.5,/,/
CC1=C(C(=O)N(C)C)CC(CC(=O)NCc2cccs2)C(=O)N1Cc1ccc(F)cc1 (configuration not stated),/,-0.9,/,/,/,/,/
COc1cccc(CNS(=O)(=O)c2cc3c4c(c2)CCN4C(=O)CC3)c1,-5.4,17.6*,853.8,-2.7,-0.8,-0.6,-3.2
Cc1ccccc1OCC(=O)Nc1cccc(S(=O)(=O)NC2=NCCC2)c1,-3.2,15.7*,87.9,-0.2,-4.2,0.4,-0.6
COc1ccc2oc(C(=O)OCC(=O)N3CCCC(C)C3)c(C)c2c1 (configuration not stated),-9.0,19.9*,i,2.6,-5.0,-0.6,-3.2
COc1cc(NC(=O)CCc2nnc3ccc(N4CCCCC4)nn23)cc(OC)c1OC,8.1,16.2*,136.0,0.5,4.5,-0.6,-4.7
CCN(CC)CCN(Cc1cc2cc3c(cc2[nH]c1=O)OCCO3)C(=S)NCC(C)C,-5.4,22.0*,219.2,1.4,-1.4,-0.7,7.9
CCC(=O)NCCc1cc2ccc(C)c(C)c2[nH]c1=O,21.4,5.2,795.6,-2.2,-3.5,/,/
CC1=Nc2nc(N3CCCCCC3)c(C#N)c3c4c(nc(c23)N1)N(c1ccc2ccccc2c1)C(=O)C4,2.6,1.2,143.0,-2.8,4.8,/,/
O=C1Nc2ccccc2-n2nnnc2C1N1CCN(c2ccccn2)CC1 (configuration not stated),/,-5.0,/,/,/,/,/
SMILES,GASC-1 inh,m5-HT2A agonist,T cell modulator,PP5 inh,PP1 counter,MOR ag counter,HTR2A ag conf
CCOC(=O)C(C)NC(=O)Cn1ncc2c(=O)oc3ccc(C)cc3c21 (configuration not stated),-4.2,-1.7,i,-1.5,-0.5,/,/
O=C(COc1ccccc1)NCc1n[nH]c(=S)n1-c1ccccc1,-14.5,16.5*,519.2,-0.9,-4.0,-0.1,1.1
O=C(NCc1ccc(F)cc1)C1CCCN1C(=O)Nc1cccc(F)c1 (configuration not stated),7.7,1.9,0.0,-2.6,-2.6,/,/
O=C(O)C1C=CCC(C(=O)O)C1 (configuration not stated),/,3.4,/,/,/,/,/
Cc1nc2ccccc2c(=O)n1-c1ccc(NS(=O)(=O)c2ccccc2)cc1,?,14.9*,466.2,1.4,-2.3,-0.5,-1.9
CC(C)(C)c1ccc(C(=O)Nc2ccc3c(c2)C(=O)NC3=O)cc1,-8.3,16.5*,351.0,1.1,-2.5,-0.5,-3.5
NC(=O)CC(NC(=O)c1ccccc1)c1ccc(N2CCC(N3CCCC3)CC2)c([N+](=O)[O-])c1 (configuration not stated),-3.8,-0.1,365.2,1.4,-0.6,/,/
CN1CCN(S(=O)(=O)c2cccc(C(=O)Nc3cc(C(N)=O)cc(C(N)=O)c3)c2)CC1,-0.1,15.6*,332.4,1.7,-3.2,-0.3,-1.3
Cc1cccc(S(=O)(=O)NC(=O)C2(C)CCN2C(=O)CC2CCCCC2)c1 (configuration not stated),/,-0.8,/,/,/,/,/
COc1ccc(CC2(CO)CCN(C(C)COc3ccccc3)CC2)cc1 (configuration not stated),-17.1,20.3*,135.0,-1.0,-2.5,-0.5,85.4*
COc1ccc(S(=O)(=O)NCc2nc3nc(C)cc(C)n3n2)cc1OC,35.3,-3.9,269.6,-0.5,0.4,/,/
CN(Cc1nc(-c2ccccc2)no1)C(=O)c1ccco1,3.0,15.5*,281.4,-1.5,-4.2,-0.4,-1.2
CN(c1ccccc1)S(=O)(=O)c1cccc(C(=O)NCC(=O)Nc2ccc(F)c(F)c2F)c1,-5.6,-8.3,256.7,/,/,/,/
CCCCOC1NC(=O)NC(=O)C1(F)C(=O)OCC (configuration not stated),/,-3.7,/,/,/,/,/
CCN(CC)c1ccc(S(=O)(=O)N2CCOCC2)cc1NC(=O)CN1C(=O)NC2(CCC(C)CC2)C1=O (configuration not stated),2.4,-1.3,271.6,1.4,-3.0,/,/
COc1ccc(F)cc1C(=O)C1CCCN(Cc2ccc3c(c2)OCCO3)C1 (configuration not stated),-4.7,26.2*,128.6,1.0,-1.5,2.8*,28.4*
Cc1ccc(C(=O)C2=C(O)C(=O)N(CC3CCCO3)C2c2ccccc2F)o1 (configuration not stated),i,2.9,205.1,3.9,0.2,/,/
COc1ccc(OC)c(/C=N\NC(=O)c2ccc(-c3ccccc3)cc2)c1,3.1,-0.9,187.5,/,/,/,/
O=C(NCCCN1CCN(c2ccccc2F)CC1)C1CC(=O)N(C2CCCC2)C1 (configuration not stated),1.3,16.6*,344.8,-0.4,-1.4,-0.5,38.8*
C[C@H](CO)N1C[C@H](C)[C@@H](CN(C)CC2CC2)Oc2c(NC(=O)Cc3ccccc3)cccc2C1=O,0.8,16.3*,474.8,/,/,-0.3,-2.2
